# Screens deposited in PubChem BioAssay by several laboratories.
# Only some compounds are listed: those with a hit (about 4.6% of all), similar ones and a draw of the others.
# FAS TE block: inhibitors of human fatty acid synthase thioesterase domain. P49327. recombinant FAS-TE, OMFH fluorogenic substrate, fluorescence endpoint. inhibition, % at 15 µM. actives 0.67% (n = 360,000). AID 602261;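 active = compounds whose normalised, plate-corrected inhibition of enzyme fluorescence in the single-dose primary screen is 50% or more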;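 note: 0% = DMSO with enzyme and 100% = substrate without enzyme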
# Rtt109 HAT inh: blocks Candida albicans Rtt109/Vps75 acetyltransferase activity. purified Rtt109/Vps75, ThioGlo CoA-SH fluorescence, 4 h. inhibition, % at 34.9 µM. actives 0.16% (n = 330,000). Q5AAJ8;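 active = inhibition of at least 50% in every replicate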
# ALR H2O2 inh: human ALR oxidase inhibition via reduced H2O2; inhibition, % (concentration not given with the values); actives 3.8% (n = 290,000); purified ALR, DTT oxidation, H2O2 HRP-luminol luminescence;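 active = mean replicate inhibition above about 79%, with every replicate also reaching it, limit read from the data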
# Target sequence (P55789 whole entry, looked up): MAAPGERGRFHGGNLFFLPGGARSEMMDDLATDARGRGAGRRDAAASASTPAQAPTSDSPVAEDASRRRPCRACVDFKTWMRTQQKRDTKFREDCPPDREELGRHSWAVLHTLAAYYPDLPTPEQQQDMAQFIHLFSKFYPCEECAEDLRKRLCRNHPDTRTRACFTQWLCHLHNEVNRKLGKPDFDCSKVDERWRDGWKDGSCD
# PfM18AAP inh: blocks P. falciparum M18 aspartyl aminopeptidase; recombinant PfM18AAP, H-Glu-NHMec fluorogenic cleavage; inhibition, % at 7.35 µM; actives 1.2% (n = 290,000);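 active = inhibition above the campaign mean inhibition over all tested compounds plus 3 SD, cut at about 28% in these data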;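 note: 0% = plate median of test compound wells and 100% = 2 mM ZnCl2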
# HDAC3 inhib: blocks human histone deacetylase 3. recombinant HDAC3, fluorogenic peptide/trypsin coupled, fluorescence. inhibition, % at 8.3 µM. actives 0.15% (n = 320,000); in the data active = inhibition above about 26%, passing the limit was not always enough
# UCH37 inh: inhibitors of human deubiquitinating enzyme UCH37. Q9Y5K5. purified proteasome/UCH37, Ub-AMC cleavage fluorescence. inhibition, % (no concentration beside the values). actives 0.33% (n = 330,000). AID 588478;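 active = mean inhibition over replicate wells above about 20%, limit read from the data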;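 note: 0% = compound-free wells with enzyme and 100% = wells lacking proteasome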
#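 Assay system: Proteasome-bound UCH37. Buffer or medium: pH 7.4 Tris-HCl (50 mM) with ovalbumin, ATP-MgCl2, DTT. Incubation: 30 min preincubation with enzyme, 25 min cleavage at room temperature. Measured by: fluorescence, ex 355 nm, em 460 nm. Read-out basis: percent inhibition. Control set: wells without proteasome as full block, compound-free enzyme plus substrate as uninhibited.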
# UCH37 confirm: UCH37 Ub-AMC cleavage inhibition, confirmed. shares compounds with UCH37 inh. Proteasome-bound UCH37, Ub-AMC cleavage fluorescence. inhibition, % at 20 µM. actives 27% (n = 480);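 active = average inhibition over replicates above about 50%, so the earlier screening hit is confirmed, limit read from the data; inactive = the rest, counted as false positives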;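 note: based on cleavage rate fitted by regression over a 30 min kinetic read; 0% = proteasome plus Ub-AMC and 100% = Ub-AMC without proteasome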
# * hit, by the source's call; . = no result given.
SMILES,FAS TE block,Rtt109 HAT inh,ALR H2O2 inh,PfM18AAP inh,HDAC3 inhib,UCH37 inh,UCH37 confirm
O=C(NN=Cc1cc2ccccc2nc1Cl)[C@H]1C[C@@H]1c1ccccc1,.,.,.,.,.,-4.0,.
COC(=O)c1c(NC(C)=O)sc(C(=O)N2CCOCC2)c1C,-6.5,-2.6,-2.5,-13.6,6.9,5.9,.
O=C(O)c1ccc(NN=C/C=C/c2ccc([N+](=O)[O-])o2)cc1,.,.,.,.,.,30.2*,36.7
COc1ccc(CC(=O)NN=Cc2cc(Br)cs2)cc1OC,.,.,.,.,.,2.3,.
O=C1N=C(N2CCCC2C(=O)O)S/C1=C\c1ccco1 (stereo unspecified),-3.7,17.1,3.5,18.9,5.4,43.2*,12.6
CC(=NNC(=O)C1CCCC1)c1ccc(Cl)cc1Cl,.,.,.,.,.,3.4,.
Cc1ccc(NC(=O)C(NCc2ccccn2)c2ccccc2)cc1 (stereo unspecified),3.8,-1.7,1.2,5.0,-2.9,1.8,.
O=C(NC1(O)C(=O)c2ccccc2C1=O)c1c(Cl)cccc1Cl,-0.8,1.3,9.3,4.2,-5.4,80.5*,51.8*
O=C(NCCN1CCCCC1)c1ccc(C=NO)nc1,.,.,.,.,.,3.3,.
COc1ccc(NC(=O)COc2ccc(C=NO)cc2OC)cc1,.,.,.,.,.,2.5,.
Cc1ccn(CC(=O)N2CCCC(N3CCN(c4ccccc4F)CC3)C2)n1 (stereo unspecified),-7.2,-0.3,.,4.7,.,0.4,.
COc1cc(OC)c(OC)cc1/C=C1\Oc2cc(OCC(=O)N3Cc4ccccc4C[C@H]3C(=O)O)ccc2C1=O,-5.5,-18.1,-10.2,12.4,9.7,26.5*,18.3
CCOc1ccc(/C=N/n2c(C)nnc2C)cc1OC,-3.0,-4.6,-11.9,-15.2,2.4,.,.
CC(=O)Nc1ccc(NC(=O)CC(C)=NNC(N)=S)cc1,.,.,.,.,.,-0.1,.
O=C1CN(C(=O)COC(=O)c2ccc([N+](=O)[O-])s2)c2ccccc2N1,1.4,2.2,.,.,2.0,75.6*,7.9
O=[N+]([O-])c1cc([N+](=O)[O-])c2oc(-c3ccccc3)c(Br)c2c1O,4.3,-5.3,.,0.7,.,26.7*,71.0*
CCCCNC(=S)NN=Cc1sccc1C,.,.,.,.,.,1.1,.
O=C(NN=Cc1ccc(-c2ccccc2[N+](=O)[O-])o1)c1cccnc1,.,.,.,.,.,19.9,.
C(=NNc1nc(N2CCCCC2)nc(N2CCCCC2)n1)c1c[nH]c2ccccc12,.,.,.,.,.,38.4*,-58.9
CC(OC(=O)c1ccc([N+](=O)[O-])s1)C(=O)Nc1ncc(Cl)cc1Cl (stereo unspecified),9.2,0.6,-50.8,-12.8,-1.3,57.5*,4.1
CC(=NNC(=O)c1nnn(-c2nonc2N)c1CN(C)c1ccccc1)c1ccc(O)cc1,.,.,.,.,.,5.3,.
O=C(NN=Cc1ccccn1)c1cc(-c2ccccc2)nc2ccccc12,.,.,.,.,.,2.3,.
O=C(NC1(O)C(=O)c2ccccc2C1=O)c1ccccc1,-0.5,0.3,38.5,-3.4,1.3,83.6*,73.6*
CN(C)c1ccc(C=NNC(=O)CC#N)cc1,.,.,.,.,.,-158.4,.
CC(Sc1nnc(-c2cccnc2)n1N)C(=O)NCCC1=CCCCC1 (stereo unspecified),-5.4,8.2,.,.,.,62.6*,51.8*
SMILES,FAS TE block,Rtt109 HAT inh,ALR H2O2 inh,PfM18AAP inh,HDAC3 inhib,UCH37 inh,UCH37 confirm
COc1ccc(NC(=S)Nc2ccc3nsnc3c2)cc1,1.4,54.2*,6.4,15.8,-1.0,40.5*,35.9
C/C(=N\NC(=O)c1cc2ccccc2cc1O)c1cccs1,-2.5,-4.2,.,18.1,3.4,.,.
CCCc1c(C(=O)NN=Cc2sccc2C)nnn1-c1nonc1N,.,.,.,.,.,3.3,.
CC(=O)N1c2ccccc2Sc2ccc3ccccc3c21,4.4,.,.,.,.,.,.
COC(=O)COc1ccc(S(=O)(=O)NCCC2=CCCCC2)cc1C,9.6,6.9,-9.2,-0.4,7.7,54.7*,60.4*
O=C1C(Nc2ccc(O)cc2)=CC(=NS(=O)(=O)c2cccs2)c2ccccc21,.,.,.,.,.,75.4*,41.6
